Assay results from ChEMBL document CHEMBL1122917, “Vinblastin-23-oyl amino acid derivatives: chemistry, physicochemical data, toxicity, and antitumor activities against P388 and L1210 leukemias” (J Med Chem, 1985).

Columns and labels:
Type in all cases: functional
Mus musculus [1] = assay: Percent increase in life span of DBA2 mice after inoculation with L1210 leukemia intravenously at a dose of 65 mg/kg per day; details: route intravenous
In short: (§1)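 Female DBA2 mice inoculated iv on day 0 with 10^4 L1210 cells; drugs given iv as sulfate salts in physiological saline, mostly once on day 1. %ILS from all deaths and survivors as (T/C × 100) − 100; survivors scored on days 30 and 60.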

Mus musculus [2] = assay: Number of survivors on 30th day at dose 60 mg/kg/day in 10 mice implanted with P388 leukemia cell line
Mus musculus [3] = assay: Percent increase in life span at dose 60 mg/kg/day in 10 mice implanted with P388 leukemia cell line
In short: (§2)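 Female DBA2 mice inoculated iv on day 0 with 10^4 P388 cells; single iv treatment on day 1 with drug as sulfate salt in physiological saline. Survival followed; %ILS from all deaths and survivors as (T/C × 100) − 100, maximal MST 30 days; survivors counted on days 30 and 60. Most experiments confirmed three times.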

Mus musculus [4] = assay: Percent increase in life span of DBA2 mice after inoculation with L1210 leukemia intravenously at a dose of 55 mg/lg per day
Mus musculus [5] = assay: Number of survivors on 30th day at dose 50 mg/kg/day in 10 mice implanted with P388 leukemia cell line
Mus musculus [6] = assay: Percent increase in life span of DBA2 mice after inoculation with L1210 leukemia intravenously at a dose of 75 mg/kg per day; details: route intravenous
Mus musculus [7] = assay: Number of survivors on 30th day at dose 75 mg/kg/day in 10 mice implanted with P388 leukemia cell line
Mus musculus [8] = assay: Number of survivors of DBA2 mice on 30th day after inoculation with L1210 leukemia cell line intravenously at a dose of 65 mg/kg/day; 0/10; details: route intravenous
Mus musculus [9] = assay: Percent increase in life span at dose 75 mg/kg/day in 10 mice implanted with P388 leukemia cell line
Mus musculus [10] = assay: Number of survivors of DBA2 mice on 60th day after inoculation with L1210 leukemia cell line intravenously at a dose of 55 mg/kg/day; 0/10; details: route intravenous
Mus musculus [11] = assay: Percent increase in life span of DBA2 mice after inoculation with L1210 leukemia intravenously at a dose of 70 mg/kg per day; details: route intravenous; in short: as §1
Mus musculus [12] = assay: Number of survivors of DBA2 mice on 60th day after inoculation with L1210 leukemia cell line intravenously at a dose of 60 mg/kg/day; 0/10; details: route intravenous
Mus musculus [13] = assay: Number of survivors of DBA2 mice on 30th day after inoculation with L1210 leukemia cell line intravenously at a dose of 55 mg/kg/day; 0/10; details: route intravenous
Mus musculus [14] = assay: Number of survivors of DBA2 mice on 30th day after inoculation with L1210 leukemia cell line intravenously at a dose of 60 mg/kg/day; 0/10; details: route intravenous
Mus musculus [15] = assay: Number of survivors of DBA2 mice on 60th day after inoculation with L1210 leukemia cell line intravenously at a dose of 65 mg/kg/day; 0/10; details: route intravenous
Mus musculus [16] = assay: Percent increase in life span at dose 50 mg/kg/day in 10 mice implanted with P388 leukemia cell line; in short: as §2
Mus musculus [17] = assay: Number of survivors on 60th day at dose 60 mg/kg/day in 10 mice implanted with P388 leukemia cell line; in short: as §2
Mus musculus [18] = assay: Number of survivors on 60th day at dose 55 mg/kg/day in 10 mice implanted with P388 leukemia cell line
Mus musculus [19] = assay: Percent increase in life span of DBA2 mice after inoculation with L1210 leukemia intravenously at a dose of 60 mg/kg per day; details: route intravenous; in short: as §1
Mus musculus [20] = assay: Number of survivors of DBA2 mice on 60th day after inoculation with L1210 leukemia cell line intraperitoneally at a dose of 75 mg/kg/day; 0/10; details: route intraperitoneal
Mus musculus [21] = assay: Number of survivors on 60th day at dose 80 mg/kg/day in 10 mice implanted with P388 leukemia cell line
Mus musculus [22] = assay: Number of survivors on 60th day at dose 75 mg/kg/day in 10 mice implanted with P388 leukemia cell line
Mus musculus [23] = assay: Percent increase in life span at dose 55 mg/kg/day in 10 mice implanted with P388 leukemia cell line; in short: as §2
Mus musculus [24] = assay: Number of survivors on 30th day at dose 55 mg/kg/day in 10 mice implanted with P388 leukemia cell line
Mus musculus [25] = assay: Number of survivors on 30th day at dose 80 mg/kg/day in 10 mice implanted with P388 leukemia cell line
Mus musculus [26] = assay: Number of survivors of DBA2 mice on 30th day after inoculation with L1210 leukemia cell line intravenously at a dose of 70 mg/kg/day; 0/10; details: route intravenous
Mus musculus [27] = assay: Number of survivors of DBA2 mice on 30th day after inoculation with L1210 leukemia cell line intravenously at a dose of 75 mg/kg/day; 0/10; details: route intravenous
Mus musculus [28] = assay: Number of survivors on 60th day at dose 50 mg/kg/day in 10 mice implanted with P388 leukemia cell line
Mus musculus [29] = assay: Percent increase in life span at dose 80 mg/kg/day in 10 mice implanted with P388 leukemia cell line; in short: as §2
Mus musculus [30] = assay: Number of survivors of DBA2 mice on 60th day after inoculation with L1210 leukemia cell line intraperitoneally at a dose of 70 mg/kg/day; 0/10; details: route intraperitoneal

CCOC(=O)[C@H](Cc1ccccc1)NC(=O)[C@@]1(O)[C@H](O)[C@]2(CC)C=CCN3CC[C@@]4(c5cc([C@@]6(C(=O)OC)C[C@H]7C[N@](CCc8c6[nH]c6ccccc86)C[C@](O)(CC)C7)c(OC)cc5N(C)[C@@]14C)[C@@H]32
ILS at 65 mg/kg/day (Mus musculus [1]): 3.5% | Survivors (Mus musculus [2]): 0 | ILS at 60 mg/kg/day (Mus musculus [3]): 13.3% | ILS (Mus musculus [4]): 0% | Survivors (Mus musculus [5]): 1 | ILS at 75 mg/kg/day (Mus musculus [6]): 25% | Survivors (Mus musculus [7]): 0 | Survivors (Mus musculus [8]): 0 | ILS at 75 mg/kg/day (Mus musculus [9]): 26.6% | Survivors (Mus musculus [10]): 0 | ILS at 70 mg/kg/day (Mus musculus [11]): 13% | Survivors (Mus musculus [12]): 0 | Survivors (Mus musculus [13]): 0 | Survivors (Mus musculus [14]): 0 | Survivors (Mus musculus [15]): 0 | ILS at 50 mg/kg/day (Mus musculus [16]): 21.5% | Survivors (Mus musculus [17]): 0 | Survivors (Mus musculus [18]): 0 | ILS at 60 mg/kg/day (Mus musculus [19]): 13.9% | Survivors (Mus musculus [20]): 0 | Survivors (Mus musculus [21]): 0 | Survivors (Mus musculus [22]): 0 | ILS at 55 mg/kg/day (Mus musculus [23]): 36.4% | Survivors (Mus musculus [24]): 1 | Survivors (Mus musculus [25]): 0 | Survivors (Mus musculus [26]): 0 | Survivors (Mus musculus [27]): 0 | Survivors (Mus musculus [28]): 1 | ILS at 80 mg/kg/day (Mus musculus [29]): 41.7% | Survivors (Mus musculus [30]): 0
